Compound activity from PubChem.
Yeast life ext – extends the lifespan of yeast | S. cerevisiae growth with nicotinamide, OD615; deaD strain in restrictive glucose medium | inhibition of the nicotinamide effect, % at 10 µM | hit rate 0.68% among 130,000;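 active means inhibition above a set limit, placed 3 SD over the median of all compounds, cut at about 26% in these data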;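 further: 0% = nicotinamide-treated wells and 100% = cells grown without nicotinamide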
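Measured by: optical density (absorbance) at 615 nm; System: modified budding yeast, DeaD strain; Medium: restrictive CSMM-D dextrose medium; Timing: 4 h preincubation then 48 h treatment at 30 °C.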
RAM inhibit – yeast RAM network inhibition; hit rate 1.8% among 190,000; inhibition, % at 50 µM; S. cerevisiae dse1pr::URA3 reporter, 5-FOA growth OD615, 2 d; analog-sensitive cbk1-as2 kinase mutant strain;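 active means inhibition above a set limit, 3 SD over mean compound inhibition, cut at about 8.4% in these data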;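 further: 0% = DMSO-only wells with no growth and 100% = 10 µM 1-NA-PP1 full growth; inhibition rescues growth on 5-FOA so higher OD means more RAM inhibition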
Measles CPE – protection of cells from measles virus; Measles virus-infected cells, CPE protection, absorbance; protection (pct of control), % at 4 µM; hit rate 1.5% among 140,000; in the data active means protection mostly above about 24%, no sharp cut-off; inactive means mostly below about 26%
BB579 growth dn – reduces growth of yeast BB579 in restrictive medium; AID 804; inhibition, % at 10 µM; hit rate 0.51% among 140,000; S. cerevisiae BB579 growth, OD615, 48 h;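 active means inhibition above a set limit, 3 SD over the mean compound inhibition, cut at about 44% in these data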
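controls = amphotericin B 10 µg/mL, positive | assay system = DeaD yeast strain BB579 | schedule = 48 h compound exposure at 30 °C after 4 h preincubation | detection = OD615 turbidity measurement | medium = restrictive CSMM-D medium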
* marks the source's active call; other numbers are inactive results; x = no result given; + = active, no number. Only some compounds are listed: those with a hit (about 3.8% of all), similar ones and a draw of the others.

SMILES	Yeast life ext	RAM inhibit	Measles CPE	BB579 growth dn
C=CCN=c1scc(-c2ccccc2)n1/N=C/c1ccccn1	-5	0	50*	5
C/C(CCc1oc2ccc(Br)cc2c1-c1ccc(C)o1)=N/O	1	11*	10	-55
O=C(Cn1nc(Cl)nc1Cl)c1cc2ccccc2oc1=O	42*	0	2	-29
CCOc1ccccc1NC(=O)C1=C(C)NC(=S)NC1c1cccs1 (stereo not drawn)	-2	9.8*	4	-17
O=S(=O)(NCc1cccnc1)c1ccccc1	2	1	7	-6
CCOC(=O)c1[nH]c2ccc(OCC)cc2c1NC(=O)CN1CCC2(CC1)OCCO2	57*	2	10	-65
CN1CCC(=NNC(=O)C(=O)NC2CCCC2)CC1	-5	1	56*	-38
CCOC(=O)C1=C(C)N2C(=C(C#N)[C@@H]1c1ccc(C(=O)OC)cc1)SC[C@@]2(O)C(C)(C)C	-6	4	14	-62
CC(C)(C)C1CCC(=NNC(=O)C(=O)NCc2ccco2)CC1 (stereo not drawn)	x	1	x	x
Cc1[nH]c(=O)[nH]c(=O)c1NC(=O)c1cccs1	-9	0	25*	-35
C[C@@H](C(=O)Nc1ccc2ccccc2c1)[C@H]1C[C@]1(C)[C@H](NC(=O)OCc1ccccc1)c1ccccc1	7	3	38*	1
COc1cccc(/C=C(/C(=O)OCC(N)=O)c2ccccc2)c1	x	0	x	x
COc1ccc(-n2ncc3c(Nc4cccc(C)c4)ncnc32)cc1	-6	2	38*	-24
COC(=O)c1nn(-c2ccccc2)c(Cl)c1/C=N/OCc1ccc(C)cc1	-2	10*	29	-38
NNC(=O)c1cccc(COc2ccc3c(c2)CCC3)c1	-5	-1	4	51*
O=C(COc1ccccc1)NCCSCc1ccc(Cl)cc1	-6	9.9*	4	-18
CC(=O)N(Cc1ccccc1)c1nc(-c2ccccc2)cs1	x	5	x	x
CCOC(=O)c1sc(=S)n(-c2ccccc2Cl)c1SC	-4	8.8*	16	3
COc1ccc(N(CC(=O)N2CCc3ccccc32)S(=O)(=O)c2c(C)nn(C)c2C)cc1	-6	8.9*	1	-12
CC(CNC(=O)c1cccs1)c1ccc([N+](=O)[O-])cc1 (stereo not drawn)	x	1	x	x
CCn1ncc(Br)c1C(=O)N(C)C12CC3CC(CC(C3)C1)C2	22	1	6	-20
CN1CCN(S(=O)(=O)c2cc([N+](=O)[O-])ccc2Cl)CC1	x	0	x	x
O=c1[nH]c(NC2CCCCC2)c([N+](=O)[O-])c(=O)[nH]1	1	2	28*	-8
CCOc1ccc(Br)cc1-c1noc(-c2cccs2)n1	-19	8.8*	22	-33
Cc1nc2ccccn2c1C(=O)NN=C1C2CC3CC(C2)CC1C3	38*	1	38*	-26
SMILES	Yeast life ext	RAM inhibit	Measles CPE	BB579 growth dn
Cc1ccc(NS(=O)(=O)c2ccc(CCC(=O)NCCCOC(C)C)cc2)cc1	3	0	25*	-27
Cc1cc(C)n(-c2nnc(NC34CC5CC(CC(C5)C3)C4)nn2)n1	5	1	16	-6
CCn1ncc(C2=NOC(C(=O)Nc3c(C)n(C)n(-c4ccccc4)c3=O)C2)c1C (stereo not drawn)	-11	1	7	48*
O=C(NCCc1ccccc1)C1CCCN1C(=O)Nc1ccc(F)cc1 (stereo not drawn)	-5	0	29*	-27
CCSc1nnc(NC(=O)c2cccc(S(=O)(=O)N(C)c3ccc(C)cc3)c2)s1	17	5	13	-17
CCOC(=O)c1cnc2ccccc2c1Nc1cc(C(=O)O)ccc1C	x	1	x	x
Cc1ccc(NC(=O)NCc2ccc3c(c2)OCO3)c(C)c1	x	3	x	x
O=S(=O)(NCCSCc1c(Cl)cccc1Cl)c1ccc2c(c1)OCCO2	4	8.8*	6	-56
CC(=O)Nc1ccc2nc(NC(=O)COc3cccc(C)c3)sc2c1	x	1	x	x
CCCCNC(=O)C(c1ccc(-c2ccccc2)cc1)N(CCN1CCOCC1)C(=O)CCCCCN1C(=O)NC(c2ccc([N+](=O)[O-])cc2)C(C(=O)OCc2ccccc2)=C1C (stereo not drawn)	1	3	9	-16
O=C(COC(=O)Cc1ccc(Cl)cc1Cl)Nc1ccc(OC(F)F)cc1	-7	10*	4	-8
O=C(C1CC1c1ccccc1)N1CCN(c2cccc(Cl)c2)CC1 (stereo not drawn)	-9	9.5*	2	-80
O=C(Nc1ccn(Cc2ccc(Cl)cc2)n1)c1ccccc1	x	1	x	x
N#CCCN1CCN(S(=O)(=O)c2ccc(S(=O)(=O)NC3CCCC3)cc2)CC1	-5	1	40*	-14
N/C(Cc1ccc(Cl)cc1)=N\OC(=O)c1cccc2ccccc12	-11	1	2	99*
Cc1ccnn1Cc1cc(C(=O)O)c2ccccc2n1	x	2	x	x
O=C(N/N=C\c1cccc([N+](=O)[O-])c1O)C1COc2ccccc2O1 (stereo not drawn)	-6	-1	14	64*
Cc1ccc(C(=O)NC2CC3CCCC(C2)N3C(=S)NCc2ccco2)cc1 (stereo not drawn)	x	1	x	x
CCN(CC)P(=O)(Nc1ccc(C)cc1Br)c1ccc(N(C)C)cc1NC(=O)c1ccco1 (stereo not drawn)	x	2	x	x
CCOC(=O)CSC1=NC(=O)/C(=C/c2ccc(OC)cc2)S1	57*	1	1	-5
COc1ccccc1NS(=O)(=O)c1cccc(C(=O)N/N=C/c2c(C)nn(-c3ccccc3)c2N2CCCC2)c1	-1	2	4	3
CCCn1c(SCC(=O)O)nc2ccccc21	-8	0	16	-38
Cn1nc(C(=O)Nc2ccc3c(c2)OCCO3)cc1C(=O)O	x	0	x	x
O=C(Nc1ccc(Cl)cc1)/C(=C/c1cccc(O)c1)c1nc2ccccc2s1	-3	8.5*	3	-28
CSCCC(NS(=O)(=O)c1ccc(C)c(C(=O)O)c1)C(=O)O (stereo not drawn)	x	0	x	x
SMILES	Yeast life ext	RAM inhibit	Measles CPE	BB579 growth dn
O=C(/C=C/c1ccc(Cl)cc1Cl)N1CCN(c2ccccc2[N+](=O)[O-])CC1	2	8.6*	11	-23
O=C(NCCOc1ccccc1)c1ccccc1[N+](=O)[O-]	x	-1	x	x
CC1CCCCN1C(=S)Nc1ccc2nc3n(c(=O)c2c1)CCCCC3 (stereo not drawn)	56*	2	12	-52
Cc1c(Cc2ccccc2)sc(NC(=O)/C=C/c2cccc3ccccc23)c1C(N)=O	5	9.8*	4	-36
COc1ccc(Nc2nnc(SCC(=O)Nc3ccc4[nH]c(=O)[nH]c4c3)s2)cc1	x	10*	x	x
Cc1cc(C(=O)N[C@H](c2ccccc2)[C@@]2(C)C[C@@H]2[C@@H](C)C(=O)Nc2ccc3ccccc3c2)n(C)n1	-1	4	5	-54
Cc1cccc2c(=O)cc(C)n(Cc3ccccc3)c12	-6	2	36*	-56
CCCCC(=Nc1ccc(N)cc1)C1=C(O)C(C(=O)OC)C(C)(C)CC1=O (stereo not drawn)	72*	-1	17	-62
CCOC(=O)c1cc(C#N)c(Oc2ccc(F)cc2)nc1-c1ccccc1	-5	8	6	-56
